Compound activity (PubChem BioAssay)
TRPC6 inhibitor – mouse TRPC6 channel inhibitors, primary screen, cell-based, HEK293, membrane potential dye. Short transient receptor potential channel 6 (Mus musculus), Q61143. ACh-evoked depolarization; active compounds read low. B-score at 10 µM. hit rate 1.1% among 310,000. AID 2553, 2010;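 active = B-score under library mean minus 3 SD, initial fluorescence not abnormally high, positive integrated signal ratio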;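 note: B-score derived from integrated fluorescence ratio over the kinetic read; more negative B-score means stronger inhibition of depolarization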
Target sequence (Q61143 whole entry, looked up): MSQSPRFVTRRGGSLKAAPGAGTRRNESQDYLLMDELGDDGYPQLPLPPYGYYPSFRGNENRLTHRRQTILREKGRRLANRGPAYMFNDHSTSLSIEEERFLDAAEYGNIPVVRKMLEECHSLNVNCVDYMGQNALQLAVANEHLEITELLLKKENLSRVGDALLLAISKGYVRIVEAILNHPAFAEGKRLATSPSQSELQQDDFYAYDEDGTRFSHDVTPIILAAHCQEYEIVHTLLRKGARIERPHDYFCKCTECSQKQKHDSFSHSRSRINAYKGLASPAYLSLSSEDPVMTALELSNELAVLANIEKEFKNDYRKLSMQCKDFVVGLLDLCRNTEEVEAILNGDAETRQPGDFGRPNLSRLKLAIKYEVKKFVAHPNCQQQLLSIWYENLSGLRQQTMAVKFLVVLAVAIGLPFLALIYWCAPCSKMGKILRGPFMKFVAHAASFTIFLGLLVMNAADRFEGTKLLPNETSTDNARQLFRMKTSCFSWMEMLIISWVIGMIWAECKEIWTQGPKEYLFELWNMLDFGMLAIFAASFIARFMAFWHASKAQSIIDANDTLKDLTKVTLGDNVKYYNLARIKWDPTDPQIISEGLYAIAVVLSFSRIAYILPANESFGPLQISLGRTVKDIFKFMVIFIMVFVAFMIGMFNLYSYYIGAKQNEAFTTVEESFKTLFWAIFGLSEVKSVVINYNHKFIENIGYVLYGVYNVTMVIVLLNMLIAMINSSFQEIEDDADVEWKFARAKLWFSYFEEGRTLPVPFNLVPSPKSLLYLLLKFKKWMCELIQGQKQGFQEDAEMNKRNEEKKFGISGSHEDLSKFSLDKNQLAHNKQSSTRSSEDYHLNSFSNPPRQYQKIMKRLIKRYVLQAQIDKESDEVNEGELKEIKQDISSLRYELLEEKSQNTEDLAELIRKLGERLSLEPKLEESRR
TRPC4 agonist – activators of mouse TRPC4 channel, primary screen, Fluo4 calcium, HEK293 TRPC4beta/mu-opioid cells. hit rate 0.49% among 310,000. AID 2237, 2010. Fluo4 calcium fluorescence; active compounds read high. Short transient receptor potential channel 4 (Mus musculus), Q9QUQ5. B-score at 10 µM;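 active = B-score above 5 SD of library B-scores, and initial fluorescence ratio not above library mean plus 5 SD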;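 note: positive B-score marks a calcium rise read as TRPC4 activation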
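Incubation: 45 min room-temperature Fluo4 loading, 110 s read / System: HEK293 cells stably co-expressing mouse TRPC4beta and mu-opioid receptor / Signal: Fluo4 fluorescence, kinetic / Control set: buffer (low) and maximal DAMGO (high) / Measure: integrated baseline-normalised fluorescence ratio, converted to per-well B score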
TRPC6 activator – mouse TRPC6 channel activators, primary screen, cell-based, HEK293, membrane potential dye. Short transient receptor potential channel 6 (Mus musculus), Q61143. HEK293-TRPC6 membrane potential dye fluorescence; active compounds read high. B-score at 10 µM. hit rate 0.13% among 310,000. AID 2550, 2010;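 active = B-score of the integrated fluorescence ratio above library mean plus 3 SD, and starting fluorescence ratio within library mean plus 5 SD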;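 note: higher score means more depolarization so channel activation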
TRPC4 PAM – positive allosteric modulators of TRPC4, primary screen, cell-based, mouse TRPC4beta, HEK293 mu-opioid, Fluo-4 calcium; Short transient receptor potential channel 4 (Mus musculus), Q9QUQ5; DAMGO EC20, Fluo-4 Ca2+ flux; active compounds read high; B-score at 10 µM; hit rate 0.42% among 310,000; AID 2227, 2009;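 active = B-score of calcium response area above 5 SD of library B-scores, with initial fluorescence ratio within 5 SD of library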;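 note: B-score of integrated fluorescence ratio over time as area under calcium response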
TRPC4 inh – inhibitors of mouse TRPC4 channel, primary screen, Fluo4 calcium, HEK293 TRPC4beta/mu-opioid cells | Short transient receptor potential channel 4 (Mus musculus), Q9QUQ5 | DAMGO-evoked Fluo4 calcium flux; active compounds read low | B-score at 10 µM | hit rate 0.39% among 300,000;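 active = B-score over 3 SD under the library average, no early fluorescence shift, positive overall ratio signal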
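Assay system: HEK293 cells with stable TRPC4beta plus mu-opioid receptor expression. Dosing: single dose. Measured by: Fluo4 Ca2+ flux fluorescence. Also added: DAMGO in two steps, submaximal then maximal. Read-out: B score from integrated Fluo4 fluorescence ratio.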
TRPC4 sel inh 2 – second selectivity test of TRPC6 inhibitors: effect on mouse TRPC4 | HEK293 TRPC4/MOR, membrane potential dye fluorescence; channel activated by saturating DAMGO dose | shares compounds with TRPC6 inhibitor | hit rate 42% among 920 | inhibition, % at 10 µM;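 active = compounds whose fluorescence signal differed from control wells by over 3 SD, either direction, in both duplicate plates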
TRPC4 spec – mouse TRPC4 modulation by TRPC6 hits, confirmation, selectivity assay for TRPC6 inhibitor project, cell-based, HEK293 TRPC4/mu-opioid, membrane potential dye; shares compounds with TRPC6 inhibitor; membrane potential fluorescence; activity change, negative = inhibition, % at 10 µM; hit rate 61% among 920; AID 2777, 2010;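 active = rise or fall in signal beyond 3 SD of buffer-only wells in both replicate plates, either sign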;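 note: integrated kinetic ratio of fluorescence range over baseline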
HEK293 MPD ctr 2-1 – nonspecific membrane potential effects, parental HEK293, confirmation, counter-screen for TRPC6 inhibitor project, cell-based, second counter screen | shares compounds with TRPC6 inhibitor | parental HEK293 membrane potential dye fluorescence; maximal acetylcholine challenge after compound addition | signal change vs control, % at 10 µM | hit rate 31% among 920 | AID 2779, 2010;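 active = membrane potential signal moving either way by over 3 SD of the maximum-effect control, in both duplicate plates, meaning non-specific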
HEK293 MPD ctr-1 – membrane potential modulation in parental HEK293, confirmation, counter-screen for TRPC6 inhibitor project, cell-based; shares compounds with TRPC6 inhibitor; parental HEK293 membrane potential dye fluorescence; membrane potential signal change, % at 10 µM; hit rate 60% among 920; AID 2780, 2010;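 active = membrane potential signal shifting up or down by more than 3 SD of buffer-only wells, on both duplicate plates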
HEK293 MPD ctr-2 – parental HEK293 membrane potential modulation, confirmation, counter-screen for TRPC6 modulator project, cell-based; shares compounds with TRPC6 inhibitor; membrane potential dye fluorescence; membrane potential signal change, % at 10 µM; hit rate 51% among 2,400;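 active = membrane potential signal moves up or down beyond 5 SD from buffer-only wells, on both duplicate plates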
HEK293 MPD ctr 2-2 – second check of TRPC6 modulator effects in parental HEK293 cells | membrane potential dye fluorescence; after compound, maximal acetylcholine stimulation | inhibition, % at 10 µM | hit rate 14% among 2,400 | AID 488926 | shares compounds with TRPC6 inhibitor;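 active = membrane potential signal drops by more than 5 SD from the mean control signal, in both duplicate plates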;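 note: plate controls were acetylcholine ECmax control wells for no effect and buffer only wells for full effect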
TRPC4 ctr mod – TRPC4 modulation by TRPC6 hit compounds, confirmation, selectivity assay for TRPC6 modulator project, cell-based, HEK293 TRPC4/mu-opioid, membrane potential dye, mouse | percent change from control (negative = decrease, positive = increase), % at 10 µM | membrane potential fluorescence | hit rate 69% among 2,400 | shares compounds with TRPC6 inhibitor;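 active = membrane potential signal moved up or down beyond 5 SD of buffer control wells, in both duplicate plates, actives on both sides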;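 note: plate controls were assay buffer wells for no effect and DAMGO maximal-effect wells for full effect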
TRPC4/MOR inh 2 – second check of whether TRPC6 modulators also affect mouse TRPC4; shares compounds with TRPC6 inhibitor; HEK293 TRPC4/mu-opioid, membrane potential dye fluorescence; stimulated with maximal-effect DAMGO; inhibition, % at 10 µM; hit rate 55% among 2,400;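 active = drop in membrane potential signal beyond 5 SD of the control wells in both duplicate plates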;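 note: TRPC4 counter screen for TRPC6 hits run under conditions tuned for TRPC6 not TRPC4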
TRPC6 inh conf – mouse TRPC6 channel inhibitors, confirmation, HEK293 cells, membrane potential dye, duplicate; AID 488960, 2010; shares compounds with TRPC6 inhibitor; inhibition, % at 10 µM; hit rate 43% among 3,300; ACh-evoked depolarization;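 active = fluorescence ratio falls more than 5 SD below the full-stimulation control mean, in both duplicate runs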;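 note: integrated fluorescence ratio of peak minus minimum over baseline after agonist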
TRPC6 act conf – mouse TRPC6 channel activators, confirmation, HEK293 cells, membrane potential dye, duplicate | HEK293-TRPC6 membrane potential dye fluorescence, FDSS | activation, % at 10 µM | shares compounds with TRPC6 inhibitor | hit rate 11% among 2,800;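 active = ratio signal rise beyond 5 SD above unstimulated control wells' mean, seen in both duplicate runs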;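 note: plate controls were buffer EC0 wells for no effect and acetylcholine ECmax response for full effect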
Numbers without * were called inactive; i = inactive; / = not tested or not shown; + = active, no number. Hits are enriched below; roughly 2.3% of the tested compounds scored in any of these assays.

SMILES	TRPC6 inhibitor	TRPC4 agonist	TRPC6 activator	TRPC4 PAM	TRPC4 inh	TRPC4 sel inh 2	TRPC4 spec	HEK293 MPD ctr 2-1	HEK293 MPD ctr-1	HEK293 MPD ctr-2	HEK293 MPD ctr 2-2	TRPC4 ctr mod	TRPC4/MOR inh 2	TRPC6 inh conf	TRPC6 act conf
COc1cc2c(cc1OC)-c1cc(NCc3ccccn3)nc(=O)n1CC2	-5.4*	i	i	i	i	/	/	/	/	-196%*	i	-34%*	i	i	i
Cc1ccc(NC(=O)C(NC2CCCC2)c2ccccc2)cc1Cl (stereo unspecified)	i	i	i	i	i	/	/	/	/	/	/	/	/	/	/
CCN1CCN(c2nc(-c3cccnc3)nc3ccccc23)CC1	-8.2*	i	i	i	i	/	/	/	/	-356%*	i	-58%*	62%*	58%*	i
CCN(CC)CC(O)COc1ccc2c(c1)c(C(C)=O)c(C)n2-c1ccccc1 (stereo unspecified)	-5.5*	i	i	i	i	/	/	/	/	i	i	i	74%*	50%*	i
CCC1(C)Cc2c(sc3[nH]c(=S)[nH]c(=S)c23)CO1 (stereo unspecified)	-8.9*	i	i	i	i	i	i	i	i	/	/	/	/	i	i
CCOC(=O)c1sc2ncnc(N3CCN(C)CC3)c2c1C	-5.5*	i	i	i	i	/	/	/	/	-118%*	i	-20%*	34%*	i	i
Cc1ccc(Nc2cc(C)nc3c(C)cccc23)cc1	-6.8*	i	i	i	-7*	20%*	i	22%*	-196%*	/	/	/	/	98%*	i
CCOC(=O)c1cnc2c(cnn2C)c1NCCCn1ccnc1	-7.5*	i	i	i	i	/	/	/	/	-352%*	115%*	-52%*	68%*	73%*	i
COc1ccc(NC(=O)CN(C)C(=O)c2cc(C)on2)cc1	-5.7*	i	i	i	i	/	/	/	/	i	i	i	i	i	i
CCOC(OCC)c1cn(Cc2ccc(C(=O)c3ccccc3)cc2)nn1	i	i	i	i	i	/	/	/	/	/	/	/	/	/	/
COc1ccc(C(=O)N2CCCC2(C#N)c2ccccc2)cc1[N+](=O)[O-] (stereo unspecified)	-7.6*	i	i	i	i	i	0.7%*	i	i	/	/	/	/	i	i
CCCCCN1C=CC=C/C1=C\C=C(C#N)C#N	-5.3*	i	15*	i	i	/	/	/	/	712%*	i	i	i	i	100%*
O=C(O)c1ccccc1C(c1ccc(O)cc1)c1ccc(O)cc1	i	i	i	i	i	/	/	/	/	/	/	/	/	/	/
CCC(=O)c1ccc(N2CCN(C(=O)c3cccs3)CC2)c(F)c1	i	i	i	i	i	/	/	/	/	/	/	/	/	/	/
O=C(N/N=C/c1cccs1)C1COc2ccccc2O1 (stereo unspecified)	i	i	i	i	i	/	/	/	/	/	/	/	/	/	/
Cc1ncccc1C(=O)N1CCCC(C(=O)c2ccc3c4c(cccc24)CC3)C1 (stereo unspecified)	i	i	i	i	i	/	/	/	/	/	/	/	/	/	/
CC1(NC(=S)Nc2ccccc2)CCS(=O)(=O)C1 (stereo unspecified)	i	i	i	i	i	/	/	/	/	/	/	/	/	/	/
CCCN1C2CCCC1CC(NC(=O)Nc1cccc(C(C)=O)c1)C2 (stereo unspecified)	-6.1*	i	i	i	i	/	/	/	/	i	i	i	i	i	/
CN(C)c1ccc(/C=C(/C(=O)c2ccc(Cl)cc2Cl)n2cncn2)cc1	-6.4*	52*	49*	i	i	/	/	/	/	+	+	266%*	i	i	487%*
Cc1cc(N2CCOCC2)ccc1/C=C\[N+](=O)[O-]	i	i	15*	i	i	/	/	/	/	260%*	i	32%*	i	i	79%*
COc1ccc(/C=C/C(=O)Nc2ccccc2C(=O)NCC(c2ccc(OC)cc2)N(C)C)cc1 (stereo unspecified)	-6.8*	48*	i	i	-7*	12%*	49%*	i	i	/	/	/	/	i	i
Cc1cc(=O)n2c3ccccc3n(CC(O)CN3CCN(Cc4ccccc4)CC3)c2c1C#N (stereo unspecified)	-9.5*	i	i	i	i	/	/	/	/	-157%*	i	-36%*	65%*	i	i
COc1ccc(NC(=O)CCC(=O)c2ccc(C(C)C)cc2)cc1	i	i	i	i	i	/	/	/	/	/	/	/	/	/	/
